The record followed here is ChEMBL document CHEMBL1914293, “Pharmacophore-based discovery of FXR-agonists. Part II: identification of bioactive triterpenes from Ganoderma lucidum” (Bioorg Med Chem, 2011).

Activity calls are given as the source filed them. The rule behind the calls is not given here.

Holding throughout (assay type): functional, cell-based
In experiment [1] the target is T1, Bile acid receptor/Retinoic acid receptor RXR-alpha (Mus musculus, UniProt P28700+Q60641).
T1 sequence (P28700 whole entry): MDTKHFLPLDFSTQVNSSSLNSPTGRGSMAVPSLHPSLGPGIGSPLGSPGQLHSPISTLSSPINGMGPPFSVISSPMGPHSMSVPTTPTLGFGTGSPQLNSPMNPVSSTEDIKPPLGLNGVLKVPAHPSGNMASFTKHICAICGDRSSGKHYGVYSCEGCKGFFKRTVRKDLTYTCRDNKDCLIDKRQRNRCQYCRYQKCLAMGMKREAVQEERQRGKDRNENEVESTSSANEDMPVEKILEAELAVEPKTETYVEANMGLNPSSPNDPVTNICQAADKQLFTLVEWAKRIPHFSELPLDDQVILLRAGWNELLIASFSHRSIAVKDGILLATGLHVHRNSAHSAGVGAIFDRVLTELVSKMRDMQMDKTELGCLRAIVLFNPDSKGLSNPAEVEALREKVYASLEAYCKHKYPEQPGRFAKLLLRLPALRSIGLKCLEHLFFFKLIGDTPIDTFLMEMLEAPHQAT
T1 sequence (Q60641 whole entry): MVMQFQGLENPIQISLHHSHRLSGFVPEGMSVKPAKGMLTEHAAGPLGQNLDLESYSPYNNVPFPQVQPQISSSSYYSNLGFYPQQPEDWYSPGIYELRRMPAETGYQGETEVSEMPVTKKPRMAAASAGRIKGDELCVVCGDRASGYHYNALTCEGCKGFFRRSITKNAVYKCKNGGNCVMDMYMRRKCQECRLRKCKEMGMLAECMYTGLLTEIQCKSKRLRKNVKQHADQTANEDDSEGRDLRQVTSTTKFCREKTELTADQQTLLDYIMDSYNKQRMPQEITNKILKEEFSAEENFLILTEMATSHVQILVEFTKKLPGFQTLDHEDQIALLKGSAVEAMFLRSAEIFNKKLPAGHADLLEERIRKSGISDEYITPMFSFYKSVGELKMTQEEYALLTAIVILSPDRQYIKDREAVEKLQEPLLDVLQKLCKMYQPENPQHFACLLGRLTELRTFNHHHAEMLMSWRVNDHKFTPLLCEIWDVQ
Nature of the experiment: Agonist activity at full length mouse FXR/RXRalpha expressed in human HEK293 cells assessed as induction of transcriptional activity after 18 hrs by dual luciferase reporter gene assay.

The subject of experiment [2] is HUVEC. Nature of the experiment: Antiinflammatory activity in human HUVEC cells assessed as inhibition of LPS-induced IL-8 mRNA expression at 5 uM for 10 mins measured after 4 hrs of LPS challenge by Q-PCR analysis. The procedure, abridged: (§1)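 hTERT-immortalized HUVEC (HUVECtert) were grown in M199 with 20% FBS, endothelial cell growth supplement and antibiotics. Cells were treated with compounds at 5 μM, then stimulated with TNFα (human recombinant, 100 ng/mL) or LPS (E. coli 055:B5, 300 ng/mL). IL-8 and E-selectin mRNA were measured by qPCR, normalized to β2-microglobulin (Pfaffl method), and expressed as fold over untreated control. Statistics used ANOVA with Bonferroni post-test.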

Experiment [3] relates to HUVEC. The experiment in a line: Antiinflammatory activity in human HUVEC cells assessed as inhibition of TNF-alpha-induced IL-8 mRNA expression at 5 uM for 10 mins measured after 4 hrs of LPS challenge by Q-PCR analysis. The procedure, abridged: as §1
For experiment [4], the system named is HUVEC. The experiment in a line: Antiinflammatory activity in human HUVEC cells assessed as inhibition of TNF-alpha-induced E-selectin mRNA expression at 5 uM for 10 mins measured after 4 hrs of LPS challenge by Q-PCR analysis. The procedure, abridged: as §1
Experiment [5] relates to HUVEC. The experiment in a line: Antiinflammatory activity in human HUVEC cells assessed as inhibition of LPS-induced E-selectin mRNA expression at 5 uM for 10 mins measured after 4 hrs of LPS challenge by Q-PCR analysis. The gist of the method: as §1

One may read the EC50 as the midpoint of the concentration-response curve. In the case of `C[C@H](CCC=C(CO)CO)[C@H]1CC[C@@]2(C)C3=CC[C@H]4C(C)(C)C(=O)CC[C@]4(C)C3=CC[C@]12C` [GANODERIOL F], the EC50 in experiment [1] was determined as 5 µM. The inhibition result in the experiment with HUVEC [2], with HUVEC [3], in the experiment on HUVEC [4] and in the experiment with HUVEC [5] was “Active” in each case.

On to `C[C@H](CC[C@H](O)[C@](C)(O)CO)[C@H]1CC[C@@]2(C)C3=CC[C@H]4C(C)(C)C(=O)CC[C@]4(C)C3=CC[C@]12C` [GANODERMANONTRIOL], for which the EC50 in experiment [1] amounted to 2.5 µM. Further, the inhibition entry in the experiment with HUVEC [2], with HUVEC [3], in the experiment on HUVEC [4] and with HUVEC [5] was “Active” in each case.

For `C[C@H](CC[C@H](O)C(C)(C)O)[C@H]1CC[C@@]2(C)C3=C(CC[C@]12C)[C@@]1(C)CCC(=O)C(C)(C)[C@@H]1CC3=O` [LUCIDUMOL A], in experiment [1], the EC50 was more than 18.6 µM. Further, the inhibition result in the experiment on HUVEC [2], in the experiment on HUVEC [3], in the experiment with HUVEC [4] and in the experiment with HUVEC [5] was “Active” in each case.

As to `C/C(=C/CC[C@@H](C)[C@H]1C[C@H](O)[C@@]2(C)C3=CC[C@H]4C(C)(C)C(=O)CC[C@]4(C)C3=CC[C@]12C)C(=O)O` [GANODERIC ACID TR], in experiment [1], the EC50 is more than 14 µM. Also, the inhibition result in the experiment with HUVEC [2], in the experiment with HUVEC [3], with HUVEC [4] and in the experiment with HUVEC [5] was “Active” throughout.

As for `CC(C)[C@@H](C)/C=C/[C@@H](C)[C@H]1CC[C@@H]2[C@]1(C)CC[C@H]1[C@]23C=C[C@]2(C[C@@H](O)CC[C@]12C)OO3` [ERGOSTEROL PEROXIDE], in experiment [1], the EC50 turned out to be 0.85 µM. In addition, the inhibition entry with HUVEC [2], with HUVEC [3], with HUVEC [4] and with HUVEC [5] was “Active” throughout.
